In PMC3502072 (Molecular cancer therapeutics, 2012):
Entries after “also recorded” stand apart in the source; their conditions may differ.

Legend:
[1] = test system: MM cells (RPMI-8226, NCI-H929, U266B1, MM.1S); assay: CellTiter-Glo cell viability, multiple myeloma cell lines; format: cell-based, human; conditions: 24 h; for Concentrations that significantly reduced MM cell viability: RPMI-8226 cells
[2] = test system: NCI-H929 subcutaneous xenografted tumors; assay: MM subcutaneous plasmacytoma model; format: in vivo, hairless SCID mice; conditions: for Tumor growth delay relative to vehicle-treated controls: 5 mg/kg
[3] = Pilot toxicity study, body condition scoring; format: in vivo, mice
How it was run: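 Pilot tolerability study in a small cohort of mice. Doses were chosen from a range based on NCI DTP toxicity data. A single dose was given, and toxicity was assessed qualitatively by body condition scoring.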

[4] = test system: human cell lines derived from multiple tumor types; assay: CellTiter-Glo cell viability, panel of tumor cell lines; format: cell-based
[5] = test system: primary CD138-positive plasma cells from MM patient bone marrow biopsies; assay: Cell viability of primary MM patient plasma cells; format: cell-based, human; conditions: 24 h; cells from 2 patients
How it was run: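 Bone marrow aspirates from MM patients were separated on Ficoll-Paque. CD138+ plasma cells were isolated with magnetic anti-CD138 beads, and purity was checked by FACS. Cells were cultured in RPMI 1640 with 10% FBS and gentamycin at 37°C and 5% CO2, then treated with the test compound at a range of concentrations for 24 h. Viability was read by CellTiter-Glo luminescence; mean ± S.E (n=3).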

[6] = test system: RPMI-8226 cells; assay: Apoptosis, cleaved caspase-3 flow cytometry in MM cells; format: cell-based, human; conditions: 16 hours
[7] = test system: H460, A172, HT29, HepG2, hFOB and MRC-5 cells; format: cell-based, human; conditions: 500 nM, 16 hours
[8] = test system: PKC; conditions: cited from earlier work
[9] = target: CDK9 (Homo sapiens, UniProt P50750); conditions: cited from earlier work
CDK9 (Homo sapiens, UniProt P50750), sequence (P50750 whole entry): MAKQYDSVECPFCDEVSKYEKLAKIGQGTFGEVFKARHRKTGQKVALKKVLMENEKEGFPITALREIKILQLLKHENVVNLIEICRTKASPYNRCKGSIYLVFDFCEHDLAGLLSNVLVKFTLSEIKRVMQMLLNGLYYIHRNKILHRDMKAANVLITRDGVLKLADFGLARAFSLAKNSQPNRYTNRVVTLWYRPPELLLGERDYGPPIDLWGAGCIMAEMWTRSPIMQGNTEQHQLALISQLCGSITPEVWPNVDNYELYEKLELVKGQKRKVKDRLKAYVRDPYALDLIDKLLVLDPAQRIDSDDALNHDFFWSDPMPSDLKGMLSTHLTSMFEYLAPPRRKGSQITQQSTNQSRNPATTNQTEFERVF
CDK9 (Homo sapiens, UniProt P50750), sequence (O60563 whole entry partner): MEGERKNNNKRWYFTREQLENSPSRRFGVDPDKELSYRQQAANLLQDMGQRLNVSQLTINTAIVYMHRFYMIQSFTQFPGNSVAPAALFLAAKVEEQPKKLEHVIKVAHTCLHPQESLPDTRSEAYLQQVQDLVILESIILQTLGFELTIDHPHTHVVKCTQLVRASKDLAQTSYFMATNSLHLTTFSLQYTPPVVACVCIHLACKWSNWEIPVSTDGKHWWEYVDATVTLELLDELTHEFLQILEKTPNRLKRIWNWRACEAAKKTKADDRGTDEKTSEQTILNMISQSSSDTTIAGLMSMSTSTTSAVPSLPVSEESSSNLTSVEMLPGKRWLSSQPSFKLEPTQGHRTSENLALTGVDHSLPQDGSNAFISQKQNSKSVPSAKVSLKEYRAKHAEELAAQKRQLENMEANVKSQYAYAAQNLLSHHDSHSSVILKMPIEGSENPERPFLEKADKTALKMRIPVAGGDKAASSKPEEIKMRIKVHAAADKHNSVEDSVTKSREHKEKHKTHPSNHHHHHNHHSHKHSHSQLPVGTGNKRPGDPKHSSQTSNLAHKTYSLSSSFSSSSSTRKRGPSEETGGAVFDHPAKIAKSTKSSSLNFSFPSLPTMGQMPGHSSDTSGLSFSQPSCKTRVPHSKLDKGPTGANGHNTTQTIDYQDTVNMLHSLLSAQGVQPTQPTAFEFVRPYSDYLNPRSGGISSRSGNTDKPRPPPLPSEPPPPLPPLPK

[10] = Serum biochemistry and complete blood count in immunocompetent mice; format: in vivo; conditions: C57BL/6 mice
[11] = target: CDK1/cyclin B (Homo sapiens, UniProt P06493); assay: HotSpot in vitro kinase assay CDK1/cyclin B; format: biochemical; conditions: read-out: IC50 CDK1/cyclin B
CDK1/cyclin B, sequence (P06493 whole entry): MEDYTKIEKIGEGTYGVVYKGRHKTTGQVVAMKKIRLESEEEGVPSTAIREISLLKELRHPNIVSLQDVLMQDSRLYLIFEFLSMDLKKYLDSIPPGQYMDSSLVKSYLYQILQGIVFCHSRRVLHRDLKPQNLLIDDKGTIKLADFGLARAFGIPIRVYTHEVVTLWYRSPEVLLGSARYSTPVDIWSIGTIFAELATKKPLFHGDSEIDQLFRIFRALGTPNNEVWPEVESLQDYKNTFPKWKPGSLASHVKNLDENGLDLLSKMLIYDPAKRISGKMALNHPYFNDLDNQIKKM
CDK1/cyclin B, sequence (P14635 whole entry partner): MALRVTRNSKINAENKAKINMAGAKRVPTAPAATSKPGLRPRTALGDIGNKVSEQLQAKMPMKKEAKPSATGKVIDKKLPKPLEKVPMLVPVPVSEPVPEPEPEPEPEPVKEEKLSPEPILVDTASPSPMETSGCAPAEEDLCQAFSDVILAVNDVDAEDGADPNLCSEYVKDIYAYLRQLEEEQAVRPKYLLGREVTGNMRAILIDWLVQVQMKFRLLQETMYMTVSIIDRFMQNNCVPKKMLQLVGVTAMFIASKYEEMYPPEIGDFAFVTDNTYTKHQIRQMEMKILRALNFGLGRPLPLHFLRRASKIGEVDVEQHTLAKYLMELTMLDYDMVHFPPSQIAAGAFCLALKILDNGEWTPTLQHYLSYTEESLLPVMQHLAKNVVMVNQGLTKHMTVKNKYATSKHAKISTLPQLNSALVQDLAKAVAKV

[12] = target: CDK4/cyclin D1 (Homo sapiens, UniProt P11802); assay: HotSpot in vitro kinase assay CDK4/cyclin D1; format: biochemical; conditions: read-out: IC50 CDK4/cyclin D1
CDK4/cyclin D1, sequence (P11802 whole entry): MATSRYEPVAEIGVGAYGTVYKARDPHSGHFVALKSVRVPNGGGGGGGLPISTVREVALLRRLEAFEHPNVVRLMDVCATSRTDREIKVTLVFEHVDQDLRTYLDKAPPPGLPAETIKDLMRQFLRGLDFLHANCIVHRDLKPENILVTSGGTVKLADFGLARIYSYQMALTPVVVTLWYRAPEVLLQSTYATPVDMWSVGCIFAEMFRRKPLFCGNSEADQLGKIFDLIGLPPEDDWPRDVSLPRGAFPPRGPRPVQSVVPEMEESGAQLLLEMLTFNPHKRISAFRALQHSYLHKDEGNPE
CDK4/cyclin D1, sequence (P24385 whole entry partner): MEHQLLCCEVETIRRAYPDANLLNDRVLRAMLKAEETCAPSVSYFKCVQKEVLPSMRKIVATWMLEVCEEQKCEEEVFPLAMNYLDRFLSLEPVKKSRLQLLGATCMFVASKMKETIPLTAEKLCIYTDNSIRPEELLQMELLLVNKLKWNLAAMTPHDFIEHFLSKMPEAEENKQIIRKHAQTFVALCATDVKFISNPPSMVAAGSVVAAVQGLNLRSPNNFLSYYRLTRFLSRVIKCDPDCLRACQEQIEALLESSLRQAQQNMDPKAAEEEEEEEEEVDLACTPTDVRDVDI

[13] = target: CDK7/cyclin H (Homo sapiens, UniProt P50613); assay: HotSpot in vitro kinase assay CDK7/cyclin H; format: biochemical; conditions: read-out: IC50 CDK7/cyclin H
CDK7/cyclin H, sequence (P50613 whole entry): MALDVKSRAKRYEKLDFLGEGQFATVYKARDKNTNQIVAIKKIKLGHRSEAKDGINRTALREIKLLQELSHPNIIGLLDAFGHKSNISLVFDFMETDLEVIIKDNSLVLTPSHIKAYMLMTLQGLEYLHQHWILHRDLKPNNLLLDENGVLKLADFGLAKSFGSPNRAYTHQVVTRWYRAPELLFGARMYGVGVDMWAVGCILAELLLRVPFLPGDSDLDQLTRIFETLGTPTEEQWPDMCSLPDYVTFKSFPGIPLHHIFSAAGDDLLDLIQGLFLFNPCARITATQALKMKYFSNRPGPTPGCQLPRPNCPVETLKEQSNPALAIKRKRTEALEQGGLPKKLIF
CDK7/cyclin H, sequence (P51946 whole entry partner): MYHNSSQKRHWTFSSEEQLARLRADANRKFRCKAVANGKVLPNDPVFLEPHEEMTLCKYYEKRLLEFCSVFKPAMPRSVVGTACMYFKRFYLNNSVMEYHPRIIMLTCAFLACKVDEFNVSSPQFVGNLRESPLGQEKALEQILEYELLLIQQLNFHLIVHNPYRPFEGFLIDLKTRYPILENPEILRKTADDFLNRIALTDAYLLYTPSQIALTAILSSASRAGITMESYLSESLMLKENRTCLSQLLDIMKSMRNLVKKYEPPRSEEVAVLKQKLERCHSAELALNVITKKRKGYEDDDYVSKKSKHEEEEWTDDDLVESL
CDK7/cyclin H, sequence (P51948 whole entry partner): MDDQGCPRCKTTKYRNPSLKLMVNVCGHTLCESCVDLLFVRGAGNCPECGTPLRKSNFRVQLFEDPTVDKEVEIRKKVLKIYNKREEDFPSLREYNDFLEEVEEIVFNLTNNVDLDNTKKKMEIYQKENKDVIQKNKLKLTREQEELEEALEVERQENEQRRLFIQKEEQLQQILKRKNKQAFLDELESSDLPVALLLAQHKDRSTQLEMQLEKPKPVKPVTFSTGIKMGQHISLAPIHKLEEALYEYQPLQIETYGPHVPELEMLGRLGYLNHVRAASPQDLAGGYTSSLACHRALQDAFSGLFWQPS

[14] = test system: PKC; assay: Phorbol ester-induced PKC and ERK phosphorylation in MM cells; format: cell-based, human; conditions: MM cells stimulated with phorbol-12-myristate-13-acetate
[15] = test system: CDK9; assay: CDK9 signaling, Western blots in MM cells; format: cell-based, human; conditions: NCI-H929 cells, 2 hours
[16] = test system: CDK7; assay: RNA polymerase II Ser5 phosphorylation; format: cell-based, human; conditions: NCI-H929 cells, 2 hours
[17] = test system: cyclin D1, c-Maf, c-Myc, L-Myc; assay: Expression of MM oncogenes, Western blot and RT-PCR; format: cell-based, human; conditions: 250 nM
[18] = test system: NCI-H929 and CD138+ MM patient bone marrow cells; assay: Cell viability, SLM6 with bortezomib; format: cell-based, human; conditions: single agents
[19] = target: CDK9/cyclin K (Homo sapiens, UniProt P50750); conditions: read-out: IC50 CDK9/cyclin K kinase activity
CDK9/cyclin K, sequence (P50750 whole entry): as the sequence (P50750 whole entry) above
CDK9/cyclin K, sequence (O75909 whole entry partner): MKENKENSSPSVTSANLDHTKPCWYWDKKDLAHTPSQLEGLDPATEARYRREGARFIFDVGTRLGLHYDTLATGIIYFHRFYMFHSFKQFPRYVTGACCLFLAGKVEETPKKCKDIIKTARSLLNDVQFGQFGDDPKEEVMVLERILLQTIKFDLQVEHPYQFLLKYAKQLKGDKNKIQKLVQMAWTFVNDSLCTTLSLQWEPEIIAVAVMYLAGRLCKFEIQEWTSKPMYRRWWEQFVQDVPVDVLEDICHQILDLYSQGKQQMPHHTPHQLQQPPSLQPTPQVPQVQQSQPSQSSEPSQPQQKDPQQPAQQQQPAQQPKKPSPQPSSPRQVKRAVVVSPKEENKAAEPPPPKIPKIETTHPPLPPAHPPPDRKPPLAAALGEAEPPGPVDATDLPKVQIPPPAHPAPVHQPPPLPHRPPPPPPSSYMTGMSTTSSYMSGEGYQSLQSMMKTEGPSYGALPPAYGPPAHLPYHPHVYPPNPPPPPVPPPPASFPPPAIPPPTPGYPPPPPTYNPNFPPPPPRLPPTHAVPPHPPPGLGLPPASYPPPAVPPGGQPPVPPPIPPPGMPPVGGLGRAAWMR

[20] = target: CDK9/cyclin T1 (Homo sapiens, UniProt P50750); conditions: read-out: IC50 CDK9/cyclin T1 kinase activity
CDK9/cyclin T1, sequence (P50750 whole entry): as the sequence (P50750 whole entry) above
CDK9/cyclin T1, sequence (O60563 whole entry partner): as the sequence (O60563 whole entry partner) above

[21] = target: CDK2/cyclin A (Homo sapiens, UniProt P24941); conditions: read-out: IC50 CDK2/cyclin A
[22] = test system: RPMI-8226/NIH-3T3 tumors; assay: RPMI-8226-GFP/NIH-3T3 co-injection xenograft model
[23] = cited from earlier work

For `O=c1[nH]cc(F)c(=O)[nH]1` [5′-fluorouracil], the “Effect on MM cell viability” value [1] was “relatively insensitive”.
With `[Cl-].[Li+]` [LiCl, lithium chloride] the “Effect on MM cell viability” value [1] was “neither LiCl nor purvalanol A reduced MM cell viability; also recorded: relatively insensitive”.
For `O=C1NC(=NCc2cccs2)S/C1=C\c1ccc2ncccc2c1` [RO3306], the “Effect on MM cell viability” value [1] was “relatively insensitive”.
In the case of `Cl.NNc1c(C(N)=O)c2c(N)ncnc2n1C1OC(CO)C(O)C1O` (stereo not drawn) [SLM3 HCl], the “Effect on the growth of MM tumors” value ([2]; 25 mg/kg, weekly i.p.) is reported as “no effect” and the “Toxicity by body condition scoring” value ([3]; single dose of 25 mg/kg) is reported as “no overt toxicity”.
For `NNc1c(C(N)=O)c2c(N)ncnc2n1[C@@H]1O[C@H](CO)[C@@H](O)[C@H]1O` [SLM3], the “Sensitivity of MM cells relative to other tumor types” value ([4]; MM cell lines and primary patient plasma cells vs other tumor types) was 3 to 10 times, the IC50 ([4]; read-out: IC50, cell viability, 24 h, breast, colon, lung, hepatocellular, glioma and one of two pancreatic cancer cell lines) was > 2000 nM and the “Effect on MM cell viability” value [1] was “superior activity compared to other nucleoside analogs”. For the same molecule, the “Concentrations that significantly reduced MM cell viability” value [1] was “less than 250 nM”, the IC50 ([1]; read-out: IC50, cell viability, MM cells) was 200 to 400 nM and the “Activity on cell viability of primary plasma cells” value [5] was “confirmed this activity”. The “Apoptotic marker cleaved caspase-3” value ([6]; RPMI-8226, increasing concentrations) was “dose-dependent increase”, the “Apoptosis (active caspase-3 positive cells)” value [7] was “negligible levels of apoptosis” and the “Activity against PKC in vitro” value [8] was “modest activity”. For the same molecule, the “Activity against CDK9 in vitro” value [9] was “modest activity”.
For `N/C(=N\O)c1cn(C2OC(CO)C(O)C2O)c2ncnc(N)c12` (stereo not drawn) [SLM5], the “Concentrations that significantly reduced MM cell viability” value [1] was “less than 250 nM”, the “Tumor growth delay relative to vehicle-treated controls” value ([2]; weekly i.p.) was 7 days and the “Toxicity by body condition scoring” value ([3]; single dose of 5 mg/kg) was “no overt toxicity”.
In the case of `N/N=C(\N)c1cn(C2OC(CO)C(O)C2O)c2ncnc(N)c12` (stereo not drawn) [SLM6], the “Effect on MM cell viability” value [1] is reported as “able to reduce the viability of MM cells”, the “Concentrations that significantly reduced MM cell viability” value [1] is reported as “less than 250 nM” and the “Apoptotic markers in tumors (immunohistochemistry)” value ([2]; 1 mg/kg i.p., 48 hours) is reported as “regions of intense cleaved caspase-3 and cleaved caspase-8 immunostaining”. The “Duration of sustained anti-tumor activity” value ([2]; 1 mg/kg i.p., single dose on day 1) was 5 weeks, the “Toxicity by body condition scoring” value ([3]; single dose of 1 mg/kg) was “no overt toxicity” and the “Effects on normal hematopoiesis, complete blood count with differential” value [10] was “no effects on normal hematopoiesis in vivo other than modest thrombocytopenia”. For the same molecule, the “Systemic toxicity by serum biochemistry” value [10] was “no signs of systemic toxicity”, the IC50 [11] was < 300 nM and the IC50 [12] was > 10 µM. The IC50 [13] was > 10 µM, the “Phorbol ester-induced PKC or ERK phosphorylation” value [14] was “no effect” and the “Lowest concentration inhibiting phosphorylation of RNA polymerase II at Ser2” value [15] was 250 nM. The “Phosphorylation of CDK9 at Thr186” value [15] was “inhibited phosphorylation of CDK9 at Thr186”, the “Phosphorylation of RNA polymerase II at Ser5” value [16] was “no effect” and the “c-Myc and cyclin D1 mRNA transcripts (RT-PCR)” value ([17]; 6 hours, RPMI-8226 and U266B1 cells) was “decreased c-Myc and cyclin D1 mRNA transcripts”. The “Oncogene protein expression (Western blot)” value ([17]; time course, U266B1, RPMI-8226, NCI-H929 cells) was “repressed the expression of cyclin D1 in U266B1 cells and c-Maf expression in RPMI-8226 cells; also recorded: repressed c-Myc protein levels in RPMI-8226 and NCI-H929 cells, and suppressed L-Myc expression in U266B1 cells”, the “Sensitivity of MM cell lines and primary patient plasma cells to single agent” value [18] was “sensitive” and the IC50 [19] was 280 nM. The IC50 [20] was 133 nM, the IC50 [21] was < 300 nM and the “Size of MM tumors relative to vehicle-treated controls” value ([22]; 0.5 mg/kg, weekly i.p.) was “significantly reduced the size of MM tumors”. For the same molecule, the “Time to evident anti-MM effects after first treatment” value ([22]; 0.5 mg/kg, weekly i.p.) was ≤ 7 days and the “Mouse body weight or body condition scoring” value ([22]; repeated dosing, 0.5 mg/kg weekly i.p.) was “no effect”.
In the case of `N=C(N)c1cn(C2OC(CO)C(O)C2O)c2ncnc(N)c12` (stereo not drawn) [SLM7], the “Concentrations that significantly reduced MM cell viability” value [1] is reported as “less than 250 nM”, the “Tumor growth delay relative to vehicle-treated controls” value ([2]; weekly i.p.) is reported as 7 days and the “Toxicity by body condition scoring” value ([3]; single dose of 5 mg/kg) is reported as “no overt toxicity”.
In the case of `O=C1Cc2c([nH]c3ccc([N+](=O)[O-])cc23)-c2ccccc2N1` [alsterpaullone], the “Effect on MM cell viability” value [1] is reported as “micromolar concentrations of alsterpaullone) were able to reduce the viability of MM cells”.
In the case of `CC(C)C[C@H](NC(=O)[C@H](Cc1ccccc1)NC(=O)c1cnccn1)B(O)O` [bortezomib, reference compound], the “Sensitivity of MM cell lines and primary patient plasma cells to single agent” value [18] is reported as “sensitive”.
With `Nc1nc(Cl)nc2c1ncn2[C@H]1C[C@H](O)[C@@H](CO)O1` [cladribine] the “Effect on MM cell viability” value [1] was “relatively insensitive”.
With `CN1CC[C@H](c2c(O)cc(O)c3c(=O)cc(-c4ccccc4Cl)oc23)[C@H](O)C1` [flavopiridol, reference compound] the “Effect on MM cell viability” value [1] was “able to reduce the viability of MM cells” and the “Anti-MM activity in vivo” value ([22]; 5.0 mg/kg, weekly i.p.) was “no anti-MM activity”.
In the case of `Nc1ccn([C@@H]2O[C@H](CO)[C@@H](O)C2(F)F)c(=O)n1` [gemcitabine], the “Effect on MM cell viability” value [1] is reported as “relatively insensitive”.
In the case of `CC(C)[C@H](CO)Nc1nc(Nc2cccc(Cl)c2)c2ncn(C(C)C)c2n1` [purvalanol A], the “Effect on MM cell viability” value [1] is reported as “neither LiCl nor purvalanol A reduced MM cell viability; also recorded: relatively insensitive”.
For `CC[C@H](CO)Nc1nc(NCc2ccccc2)c2ncn(C(C)C)c2n1` [roscovitine], the “Effect on MM cell viability” value [1] was “relatively insensitive”.
For `NC(=O)c1cn([C@@H]2O[C@H](CO)[C@@H](O)[C@H]2O)c2ncnc(N)c12` [sangivamycin, reference compound], the “Concentrations that significantly reduced MM cell viability” value [1] was “less than 250 nM”, the “MM cell apoptosis (cleaved caspase-3 positive cells)” value ([6]; RPMI-8226, 500 nM) was 60-80% and the “Phorbol ester-induced PKC or ERK phosphorylation” value [14] was “significantly reduced phosphorylation of both kinases”. The “Activity against PKC” value [8] was “known to inhibit PKC” and the “Safety in humans, phase I trial” value [23] was “demonstrated the safety of this compound in humans”.
